Assay results reported in ChEMBL document CHEMBL4311965, “Antimicrobial activity of amphipathic α,α-disubstituted β-amino amide derivatives against ESBL - CARBA producing multi-resistant bacteria; effect of halogenation, lipophilicity and cationic character” (Eur J Med Chem, 2019).
Converted amounts (≈) assume the structure as drawn.

Legend:
[1] = test system: Staphylococcus aureus; assay: Antibacterial activity against Staphylococcus aureus ATCC 9144 cultured in MHB medium assessed as no bacterial growth incubated at 37 degC for 24 hrs by microdilution susceptibility test; assay type: functional; settings: ATCC 9144, 24 h
In short: (§1)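 Broth microdilution per CLSI M07-A9 with modifications. Inoculum about 2.5–3 x 10⁴ cells/mL in Mueller-Hinton broth, mixed 1:1 with test derivative. DMSO stocks diluted in double-distilled water, final DMSO <1%. Incubation 24 h at 37 °C (20 °C for C. glutamicum). Growth and sterility controls included; oxytetracycline reference.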

[2] = test system: Corynebacterium glutamicum; assay: Antibacterial activity against Corynebacterium glutamicum ATCC 13032 cultured in MHB medium assessed as no bacterial growth incubated at 20 degC for 24 hrs by microdilution susceptibility test; assay type: functional; settings: ATCC 13032, 24 h; in short: as §1
[3] = test system: Escherichia coli; assay: Antibacterial activity against Escherichia coli ATCC 25922 cultured in MHB medium assessed as no bacterial growth incubated at 37 degC for 24 hrs by microdilution susceptibility test; assay type: functional; settings: ATCC 25922, 24 h; in short: as §1
[4] = test system: Pseudomonas aeruginosa; assay: Antibacterial activity against Pseudomonas aeruginosa PA01 DSM 19880 (ATCC 15692) cultured in MHB medium assessed as no bacterial growth incubated at 37 degC for 24 hrs by microdilution susceptibility test; assay type: functional; settings: PAO1 DSM 19880 (ATCC 15692); in short: as §1
[5] = test system: Erythrocyte; assay: Hemolytic activity against human RBC incubated for 1 hr; assay type: cell-based
In short: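 Heparinized human blood washed three times in warm PBS and set to 10% hct. Erythrocytes at 1% v/v final, with compound in PBS (DMSO <1%), shaken 1 h at 37 °C and then centrifuged. Supernatant absorbance read at 405 and 545 nm after PBS background subtraction. Haemolysis taken relative to 1% Triton X-100. Three independent replicates, EC50 averaged.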

[6] = test system: HepG2; assay: Cytotoxicity against human HepG2 cells assessed as reduction in cell viability incubated for 4 hrs by CellTiter 96 Aqueous One Solution Reagent based assay; settings: HepG2, 4 h
In short: (§2)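 HepG2 and MRC-5 cells seeded at 35 000 and 15 000 cells/well respectively, then held overnight at 37 °C, 5% CO₂. Compounds in serum-free MEM Earle's applied for 4 h. MTS reagent (CellTiter 96 AQueous One) added for a further 1 h, absorbance read at 485 nm. Survival expressed relative to medium (negative) and Triton X-100 (positive) controls.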

[7] = Selectivity index, ratio of EC50 for hemolytic activity against human RBC to MIC for antibacterial activity against Escherichia coli ATCC 25922; assay type: toxicity; settings: human red blood cells (RBC)
In short: (§3)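 Selectivity index is the RBC haemolysis EC50 divided by the MIC against the E. coli or S. aureus reference strain.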

[8] = Aqueous solubility of the compound in DMSO; assay type: physicochemical
[9] = test system: MRC5; assay: Cytotoxicity against human MRC5 cells assessed as reduction in cell viability incubated for 4 hrs by CellTiter 96 Aqueous One Solution Reagent based assay; settings: MRC5, 4 h; in short: as §2
[10] = Selectivity index, ratio of EC50 for hemolytic activity against human RBC to MIC for antibacterial activity against Staphylococcus aureus ATCC 9144; assay type: toxicity; settings: human red blood cells (RBC); in short: as §3

| MIC [1] [µg/mL] | MIC [2] [µg/mL] | MIC [3] [µg/mL] | MIC [4] [µg/mL] | solubility [8] | SMILES | EC50 [5] [µg/mL] | EC50 [6] [µg/mL] | selectivity ratio [7] | EC50 [9] [µg/mL] | selectivity ratio [10] |
| --- | --- | --- | --- | --- | --- | --- | --- | --- | --- | --- |
| > 64 | 32 (≈ 84.4 µM) | > 64 | > 64 | Soluble | N#CC(Cc1cc(F)cc(F)c1)(Cc1cc(F)cc(F)c1)C(=O)NCCN | 208 (≈ 548 µM) | > 64 | – | – | – |
| 32 (≈ 72.2 µM) | 8 (≈ 18 µM) | 16 (≈ 36.1 µM) | 64 (≈ 144 µM) | Soluble | N#CC(Cc1ccc(C(F)(F)F)cc1)(Cc1ccc(C(F)(F)F)cc1)C(=O)NCCN | 178 (≈ 401 µM) | 23 (≈ 51.9 µM) | 11 | 18 (≈ 40.6 µM) | 6 |
| > 64 | > 64 | > 64 | > 64 | Soluble | N#CC(Cc1c(F)cccc1F)(Cc1c(F)cccc1F)C(=O)NCCN | – | > 64 | – | – | – |
| 16 (≈ 34.4 µM) | 32 (≈ 68.8 µM) | 32 (≈ 68.8 µM) | > 64 | Soluble | N#CC(Cc1ccccc1Br)(Cc1ccccc1Br)C(=O)NCCN | 211 (≈ 454 µM) | 26 (≈ 55.9 µM) | 7 | 32 (≈ 68.8 µM) | 13 |

The next lines start with the compound.

| SMILES | MIC [1] [µg/mL] | MIC [2] [µg/mL] | MIC [3] [µg/mL] | MIC [4] [µg/mL] | solubility [8] | EC50 [5] [µg/mL] | EC50 [6] [µg/mL] | selectivity ratio [7] | EC50 [9] [µg/mL] | selectivity ratio [10] |
| --- | --- | --- | --- | --- | --- | --- | --- | --- | --- | --- |
| N#CC(Cc1ccccc1F)(Cc1ccccc1F)C(=O)NCCN | > 64 | 16 (≈ 46.6 µM) | 64 (≈ 186 µM) | > 64 | Soluble | 190 (≈ 553 µM) | > 64 | 3 | – | – |
| N#CC(Cc1ccccc1C(F)(F)F)(Cc1ccccc1C(F)(F)F)C(=O)NCCN | 16 (≈ 36.1 µM) | 8 (≈ 18 µM) | 16 (≈ 36.1 µM) | 32 (≈ 72.2 µM) | Soluble | 89 (≈ 201 µM) | 24 (≈ 54.1 µM) | 6 | 27 (≈ 60.9 µM) | 6 |
| NCCNC(=O)C(CN)(Cc1cc(F)cc(F)c1)Cc1cc(F)cc(F)c1 | > 64 | 64 (≈ 167 µM) | > 64 | > 64 | Soluble | 228 (≈ 595 µM) | > 64 | – | – | – |
| N#CC(Cc1ccc(F)c2ccccc12)(Cc1ccc(F)c2ccccc12)C(=O)NCCN | 4 (≈ 9.02 µM) | 2 (≈ 4.51 µM) | 4 (≈ 9.02 µM) | 32 (≈ 72.2 µM) | Soluble | > 500 | 12 (≈ 27.1 µM) | – | 4 (≈ 9.02 µM) | – |
| NCCNC(=O)C(CN)(Cc1c(F)cccc1F)Cc1c(F)cccc1F | > 64 | > 64 | > 64 | > 64 | Soluble | – | > 64 | – | – | – |
| NCCNC(=O)C(CN)(Cc1cccc2ccccc12)Cc1cccc2ccccc12 | 4 (≈ 9.72 µM) | 2 (≈ 4.86 µM) | 16 (≈ 38.9 µM) | 16 (≈ 38.9 µM) | Soluble | 90 (≈ 219 µM) | – | 6 | 9 (≈ 21.9 µM) | 23 |
| NCCNC(=O)C(CN)(Cc1ccccc1F)Cc1ccccc1F | > 64 | > 64 | > 64 | > 64 | Soluble | – | > 64 | – | – | – |
| N#CC(Cc1cc(Br)cc(Br)c1)(Cc1cc(Br)cc(Br)c1)C(=O)NCCN | > 64 | > 64 | > 64 | > 64 | – | – | – | – | – | – |
| NCCNC(=O)C(CN)(Cc1ccccc1Br)Cc1ccccc1Br | 64 (≈ 136 µM) | 8 (≈ 17 µM) | 64 (≈ 136 µM) | 64 (≈ 136 µM) | Soluble | 271 (≈ 578 µM) | 48 (≈ 102 µM) | 4 | 56 (≈ 119 µM) | 4 |
| CN(C)[C@@H]1C(O)=C(C(N)=O)C(=O)[C@@]2(O)C(O)=C3C(=O)c4c(O)cccc4[C@@](C)(O)[C@H]3[C@H](O)[C@@H]12.Cl [OXYTETRACYCLINE HYDROCHLORIDE] | 0.65 | 0.65 | 2.5 | 20 | – | – | > 64 | – | – | – |
